Reference: ChEMBL document CHEMBL4373672, “A small molecule drug conjugate (SMDC) of DUPA and a duocarmycin built on the solid phase” (Medchemcomm, 2019)

Tests used:
[1] = tested on: DNA; experiment: DNA alkylating activity in human LNCAP cells exhibiting increased cathepsin B activity and overexpressing GCPII assessed as reduction in cell viability incubated for 72 hrs by MTS assay; format: functional, cell-based
Procedure, shortened: (§1)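 Cell lines from ECACC, grown in supplier-recommended media with 10% foetal calf serum and 2 mM L-glutamine, kept at 1-9 x 10^5 cells/mL, 37 °C, 5% CO2. Seeded at 3 x 10^4 cells/100 μL and exposed in triplicate to compound at 100 μM down to 0.00001 μM (10-fold steps) for 72 h; final DMSO 1%. Stocks in DMSO made fresh each day. Doxorubicin hydrochloride (10 μM) served as the 100% inhibition value. MTS reagent added for 3 h, absorbance read at 490 nm. Three independent runs on different passages; IC50 from curve fit.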

[2] = tested on: DNA; experiment: DNA alkylating activity in GCPII negative human PC3 cells exhibiting increased cathepsin B activity assessed as reduction in cell viability incubated for 72 hrs by MTS assay; format: functional; settings: PC-3, 72 h; procedure, shortened: as §1
[3] = tested on: DNA; experiment: DNA alkylating activity in human NCI-H292 cells exhibiting increased cathepsin B activity and overexpressing GCPII assessed as reduction in cell viability incubated for 72 hrs by MTS assay; format: functional, cell-based; settings: NCI-H292, 72 h; procedure, shortened: as §1
[4] = tested on: DNA; experiment: DNA alkylating activity in human A549 cells exhibiting increased cathepsin B activity and overexpressing GCPII assessed as reduction in cell viability incubated for 72 hrs by MTS assay; format: functional, cell-based; settings: A549, 72 h; procedure, shortened: as §1
[5] = tested on: DNA; experiment: DNA alkylating activity in human MCF7 cells exhibiting increased cathepsin B activity and overexpressing GCPII assessed as reduction in cell viability incubated for 72 hrs by MTS assay; format: functional, cell-based; settings: MCF7, 72 h; procedure, shortened: as §1
[6] = tested on: DNA; experiment: DNA alkylating activity in human SKBR3 cells exhibiting increased cathepsin B activity and reduced GCPII expression assessed as reduction in cell viability incubated for 72 hrs by MTS assay; format: functional, cell-based; settings: SK-BR-3, 72 h; procedure, shortened: as §1
[7] = tested on: DNA; experiment: DNA alkylating activity in human SK-MEL-28 cells exhibiting increased cathepsin B activity and overexpressing GCPII assessed as reduction in cell viability incubated for 72 hrs by MTS assay; format: functional, cell-based; settings: SK-MEL-28, 72 h; procedure, shortened: as §1
[8] = tested on: DNA; experiment: DNA alkylating activity in human GCPII negative 16HBE14o cells deficient of cathepsin B activity assessed as reduction in cell viability incubated for 72 hrs by MTS assay; format: functional; procedure, shortened: as §1
[9] = tested on: DNA; experiment: DNA alkylating activity in GCPII negative human PC3 cells exhibiting increased cathepsin B activity assessed as reduction in cell viability incubated with GCPII binder 2-PMPA for 1 hr followed by incubation with compound for 48 hrs by MTS assay; format: functional; settings: PC-3
Procedure, shortened: (§2)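 Pre-treatment of cells (3 x 10^4/100 μL) with 10 μM 2-PMPA for 1 h. Compound in DMSO was then added in triplicate at 100 μM to 0.0001 μM (10-fold steps), 48 h at 37 °C, 5% CO2; final DMSO 1%. Doxorubicin hydrochloride defined 100% inhibition. MTS reagent for 3 h, absorbance at 490 nm. Three independent runs on different passages.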

[10] = tested on: DNA; experiment: DNA alkylating activity in human LNCAP cells exhibiting increased cathepsin B activity and overexpressing GCPII assessed as reduction in cell viability incubated with GCPII binder 2-PMPA for 1 hr followed by incubation with compound for 48 hrs by MTS assay; format: functional, cell-based; procedure, shortened: as §2

NC(=O)c1cc2c3c(cc(O)c2[nH]1)N(C(=O)c1ccc(N)cc1)CC3CCl (stereo not given) gave an IC50 [1] of 15.7 nM, an IC50 [2] of 4.7 nM and an IC50 [3] of 7.3 nM. It also gave an IC50 [4] of 36.6 nM, an IC50 [5] of 181 nM and an IC50 [6] of 2.3 nM. The IC50 [7] was 22.5 nM, the IC50 [8] was 85.4 nM and the IC50 [9] was 6.1 nM. It also gave an IC50 [10] of 25.5 nM.
